Measurements: ChEMBL document CHEMBL4715736, “Identification of anticancer agents based on the thieno[2,3-b]pyridine and 1H-pyrazole molecular scaffolds” (2016)

What was measured:
Assay type in all cases: functional
Details in all cases: read-out: Activity
[1] = system: CCRF-CEM; experiment: Growth inhibition of human CCRF-CEM cells assessed as cell growth at 10 uM incubated for 48 hrs by sulforhodamine B assay relative to control
Summary of the method: (§1)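 NCI Developmental Therapeutics Program NCI60 panel. Compounds that were active in the 10 µM one-dose screen went on to dose–response testing. Growth at each concentration is expressed relative to untreated control (100%). GI50 (concentration giving 50% of maximal inhibition of proliferation) and TGI (concentration giving total growth inhibition) were derived from the curves.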

[2] = system: RPMI-8226; experiment: Growth inhibition of human RPMI-8226 cells assessed as cell growth at 10 uM incubated for 48 hrs by sulforhodamine B assay relative to control
Summary of the method: (§2)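 Run by the NCI Developmental Therapeutics Program as part of its 60-line human tumour panel. Each compound tested at a single 10 µM dose. Growth expressed as % relative to untreated control cells (100%).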

[3] = system: A549; experiment: Growth inhibition of human A549/ATCC cells assessed as cell growth at 10 uM incubated for 48 hrs by sulforhodamine B assay relative to control; summary of the method: as §1
[4] = system: HOP-62; experiment: Growth inhibition of human HOP-62 cells assessed as cell growth at 10 uM incubated for 48 hrs by sulforhodamine B assay relative to control
Summary of the method: (§3)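 Submitted to the NCI Developmental Therapeutics Program for the NCI60 human tumour cell line panel. First screen at a single 10 µM concentration. Read-out is growth relative to untreated control cells set at 100%.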

[5] = system: HOP-92; experiment: Growth inhibition of human HOP-92 cells assessed as cell growth at 10 uM incubated for 48 hrs by sulforhodamine B assay relative to control; summary of the method: as §3
[6] = system: NCI-H23; experiment: Growth inhibition of human NCI-H23 cells assessed as cell growth at 10 uM incubated for 48 hrs by sulforhodamine B assay relative to control; summary of the method: as §3
[7] = system: NCI-H322M; experiment: Growth inhibition of human NCI-H322M cells assessed as cell growth at 10 uM incubated for 48 hrs by sulforhodamine B assay relative to control; summary of the method: as §3
[8] = system: NCI-H460; experiment: Growth inhibition of human NCI-H460 cells assessed as cell growth at 10 uM incubated for 48 hrs by sulforhodamine B assay relative to control; summary of the method: as §3
[9] = system: COLO 205; experiment: Growth inhibition of human COLO 205 cells assessed as cell growth at 10 uM incubated for 48 hrs by sulforhodamine B assay relative to control; summary of the method: as §1
[10] = system: HCC 2998; experiment: Growth inhibition of human HCC 2998 cells assessed as cell growth at 10 uM incubated for 48 hrs by sulforhodamine B assay relative to control; summary of the method: as §1
[11] = system: HCT-116; experiment: Growth inhibition of human HCT-116 cells assessed as cell growth at 10 uM incubated for 48 hrs by sulforhodamine B assay relative to control; summary of the method: as §3
[12] = system: KM12; experiment: Growth inhibition of human KM12 cells assessed as cell growth at 10 uM incubated for 48 hrs by sulforhodamine B assay relative to control; summary of the method: as §3
[13] = system: SF-539; experiment: Growth inhibition of human SF-539 cells assessed as cell growth at 10 uM incubated for 48 hrs by sulforhodamine B assay relative to control; summary of the method: as §2
[14] = system: SNB-19; experiment: Growth inhibition of human SNB-19 cells assessed as cell growth at 10 uM incubated for 48 hrs by sulforhodamine B assay relative to control; summary of the method: as §2
[15] = system: U-251; experiment: Growth inhibition of human U-251 cells assessed as cell growth at 10 uM incubated for 48 hrs by sulforhodamine B assay relative to control; summary of the method: as §2
[16] = system: LOX IMVI; experiment: Growth inhibition of human LOX IMVI cells assessed as cell growth at 10 uM incubated for 48 hrs by sulforhodamine B assay relative to control; summary of the method: as §3
[17] = system: Malme-3M; experiment: Growth inhibition of human Malme-3M cells assessed as cell growth at 10 uM incubated for 48 hrs by sulforhodamine B assay relative to control; summary of the method: as §3
[18] = system: M14; experiment: Growth inhibition of human M14 cells assessed as cell growth at 10 uM incubated for 48 hrs by sulforhodamine B assay relative to control; summary of the method: as §3
[19] = system: SK-MEL-28; experiment: Growth inhibition of human SK-MEL-28 cells assessed as cell growth at 10 uM incubated for 48 hrs by sulforhodamine B assay relative to control; summary of the method: as §2
[20] = system: SK-MEL-5; experiment: Growth inhibition of human SK-MEL-5 cells assessed as cell growth at 10 uM incubated for 48 hrs by sulforhodamine B assay relative to control; summary of the method: as §2
[21] = system: UACC-257; experiment: Growth inhibition of human UACC-257 cells assessed as cell growth at 10 uM incubated for 48 hrs by sulforhodamine B assay relative to control; summary of the method: as §2
[22] = system: UACC-62; experiment: Growth inhibition of human UACC-62 cells assessed as cell growth at 10 uM incubated for 48 hrs by sulforhodamine B assay relative to control; summary of the method: as §2
[23] = system: IGROV-1; experiment: Growth inhibition of human IGROV-1 cells assessed as cell growth at 10 uM incubated for 48 hrs by sulforhodamine B assay relative to control; summary of the method: as §3
[24] = system: OVCAR-4; experiment: Growth inhibition of human OVCAR-4 cells assessed as cell growth at 10 uM incubated for 48 hrs by sulforhodamine B assay relative to control; summary of the method: as §2
[25] = system: OVCAR-5; experiment: Growth inhibition of human OVCAR-5 cells assessed as cell growth at 10 uM incubated for 48 hrs by sulforhodamine B assay relative to control; summary of the method: as §2
[26] = system: OVCAR-8; experiment: Growth inhibition of human OVCAR-8 cells assessed as cell growth at 10 uM incubated for 48 hrs by sulforhodamine B assay relative to control; summary of the method: as §2
[27] = system: ACHN; experiment: Growth inhibition of human ACHN cells assessed as cell growth at 10 uM incubated for 48 hrs by sulforhodamine B assay relative to control
Summary of the method: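 NCI Developmental Therapeutics Program NCI60 human tumour cell line panel, one-dose primary screen with every compound at 10 µM. Growth is expressed as % of untreated control cells (100%).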

[28] = system: RXF 393; experiment: Growth inhibition of human RXF 393 cells assessed as cell growth at 10 uM incubated for 48 hrs by sulforhodamine B assay relative to control; summary of the method: as §2
[29] = system: SN12C; experiment: Growth inhibition of human SN12C cells assessed as cell growth at 10 uM incubated for 48 hrs by sulforhodamine B assay relative to control; summary of the method: as §2
[30] = system: DU-145; experiment: Growth inhibition of human DU-145 cells assessed as cell growth at 10 uM incubated for 48 hrs by sulforhodamine B assay relative to control; summary of the method: as §1
[31] = system: MCF7; experiment: Growth inhibition of human MCF7 cells assessed as cell growth at 10 uM incubated for 48 hrs by sulforhodamine B assay relative to control; summary of the method: as §3
[32] = system: T47D; experiment: Growth inhibition of human T47D cells assessed as cell growth at 10 uM incubated for 48 hrs by sulforhodamine B assay relative to control; summary of the method: as §2
[33] = system: MDA-MB-468; experiment: Growth inhibition of human MDA-MB-468 cells assessed as cell growth at 10 uM incubated for 48 hrs by sulforhodamine B assay relative to control; summary of the method: as §3
[34] = system: SF-295; experiment: Growth inhibition of human SF-295 cells assessed as cell growth at 10 uM incubated for 48 hrs by sulforhodamine B assay relative to control; summary of the method: as §2
[35] = system: OVCAR-3; experiment: Growth inhibition of human OVCAR-3 cells assessed as cell growth at 10 uM incubated for 48 hrs by sulforhodamine B assay relative to control; summary of the method: as §2

SMILES	growth at 10 µM [1] [%]	growth at 10 µM [2] [%]	growth at 10 µM [3] [%]	growth at 10 µM [4] [%]	growth at 10 µM [5] [%]	growth at 10 µM [6] [%]	growth at 10 µM [7] [%]	growth at 10 µM [8] [%]	growth at 10 µM [9] [%]	growth at 10 µM [10] [%]	growth at 10 µM [11] [%]	growth at 10 µM [12] [%]	growth at 10 µM [13] [%]	growth at 10 µM [14] [%]	growth at 10 µM [16] [%]	growth at 10 µM [18] [%]	growth at 10 µM [19] [%]	growth at 10 µM [20] [%]	growth at 10 µM [21] [%]	growth at 10 µM [22] [%]	also measured
O=S(=O)(c1ccc(Br)cc1)n1ccc(-c2ccc(OCCCF)cc2)n1	92.3	77.1	75.7	118	74.1	80.3	104	90.1	102	90.3	78.7	104	90.2	95.5	100	97.1	93.4	75.4	77.9	59.9	growth at 10 µM [15]: 90.7%; growth at 10 µM [17]: 89%; growth at 10 µM [23]: 89%; growth at 10 µM [24]: 71.1%; growth at 10 µM [25]: 103%; growth at 10 µM [26]: 95.1%; growth at 10 µM [27]: 94.1%; growth at 10 µM [28]: 92.7%; growth at 10 µM [29]: 87%; growth at 10 µM [30]: 102%; growth at 10 µM [31]: 75.6%; growth at 10 µM [32]: 72.6%; growth at 10 µM [33]: 39.8%
Nc1c(C(=O)N(c2ccccc2)c2ccccc2)sc2nc3c(cc12)C(=O)CCC3	96.1	94.8	90.2	99.3	103	101	102	99.9	109	116	94.2	79	81.7	104	94.3	94.2	116	102	106	109	growth at 10 µM [34]: 107%; growth at 10 µM [23]: 103%; growth at 10 µM [35]: 107%; growth at 10 µM [25]: 130%; growth at 10 µM [26]: 105%; growth at 10 µM [27]: 110%; growth at 10 µM [28]: 111%; growth at 10 µM [29]: 101%; growth at 10 µM [30]: 68.6%; growth at 10 µM [31]: 99.6%; growth at 10 µM [32]: 99.5%; growth at 10 µM [33]: 106%
CC(=O)c1ccc2c(N)c(C(=O)Nc3ccccc3)sc2n1	101	89	89	102	74	99.2	114	101	105	106	108	110	97	105	105	109	108	98.5	102	115	growth at 10 µM [34]: 108%; growth at 10 µM [23]: 113%; growth at 10 µM [35]: 119%; growth at 10 µM [24]: 84.2%; growth at 10 µM [25]: 113%; growth at 10 µM [26]: 100%; growth at 10 µM [27]: 102%; growth at 10 µM [28]: 100%; growth at 10 µM [29]: 110%; growth at 10 µM [30]: 107%; growth at 10 µM [31]: 96.8%; growth at 10 µM [32]: 93.7%; growth at 10 µM [33]: 87.4%
